The target of assay [1] is T1, Interstitial collagenase (Homo sapiens, UniProt P03956).
T1 sequence (P03956 whole entry): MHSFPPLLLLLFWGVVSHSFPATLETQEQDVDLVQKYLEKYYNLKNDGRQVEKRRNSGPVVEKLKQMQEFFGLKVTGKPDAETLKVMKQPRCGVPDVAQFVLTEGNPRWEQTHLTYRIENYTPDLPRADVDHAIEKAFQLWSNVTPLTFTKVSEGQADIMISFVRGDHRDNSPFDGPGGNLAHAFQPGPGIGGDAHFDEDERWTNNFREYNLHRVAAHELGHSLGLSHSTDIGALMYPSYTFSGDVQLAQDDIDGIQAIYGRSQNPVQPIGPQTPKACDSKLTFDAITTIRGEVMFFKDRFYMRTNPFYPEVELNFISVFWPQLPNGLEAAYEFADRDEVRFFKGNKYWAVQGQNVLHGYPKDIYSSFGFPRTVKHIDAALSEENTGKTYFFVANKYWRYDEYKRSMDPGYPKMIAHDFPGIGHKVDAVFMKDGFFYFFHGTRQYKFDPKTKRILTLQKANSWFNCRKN
Briefly: Inhibition of MMP1. In a few lines:
(§1)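 Catalytic domains used at final levels of 85 nM (MMP-1), 24 nM (MMP-2), 18 nM (MMP-9) and 84 nM (MMP-12). Each enzyme was premixed with compound (serial 1:2 dilutions, 150 to 1.2) for 30 min at 37 °C. Substrate was added in 50 mM Hepes with 5 mM CaCl2 and 0.05% w/w Brij-35, pH 7.5, then incubated 30 min. Fluorescence read at ex 328/em 393 nm over 45 min, every 50 s.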

Assay [2] deals with 72 kDa type IV collagenase (Homo sapiens, UniProt P08253). Briefly: Inhibition of MMP2. In a few lines: as §1
72 kDa type IV collagenase, sequence (P08253 whole entry): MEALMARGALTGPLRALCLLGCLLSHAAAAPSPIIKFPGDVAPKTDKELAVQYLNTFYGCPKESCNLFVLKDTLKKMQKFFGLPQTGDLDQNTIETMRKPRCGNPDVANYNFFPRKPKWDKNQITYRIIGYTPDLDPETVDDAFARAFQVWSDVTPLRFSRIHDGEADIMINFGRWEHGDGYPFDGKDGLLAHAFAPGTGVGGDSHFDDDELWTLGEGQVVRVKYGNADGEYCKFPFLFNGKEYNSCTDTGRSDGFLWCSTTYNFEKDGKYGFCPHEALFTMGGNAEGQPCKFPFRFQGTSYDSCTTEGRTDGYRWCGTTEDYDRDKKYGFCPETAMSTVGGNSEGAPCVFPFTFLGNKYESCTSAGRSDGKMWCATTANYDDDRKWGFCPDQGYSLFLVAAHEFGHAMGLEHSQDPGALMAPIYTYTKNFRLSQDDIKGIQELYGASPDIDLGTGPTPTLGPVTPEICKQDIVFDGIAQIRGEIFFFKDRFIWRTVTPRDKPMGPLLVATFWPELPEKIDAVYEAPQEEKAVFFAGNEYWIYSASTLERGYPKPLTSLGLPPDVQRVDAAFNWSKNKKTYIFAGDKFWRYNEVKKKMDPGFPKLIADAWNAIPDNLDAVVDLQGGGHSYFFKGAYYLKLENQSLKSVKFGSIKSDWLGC
Assay [3] concerns the target Matrix metalloproteinase-9 (Homo sapiens, UniProt P14780). Briefly: Inhibition of MMP9. In a few lines:
as §1

Assay [4] addresses Macrophage metalloelastase (Homo sapiens, UniProt P39900). Briefly: Inhibition of MMP12. The gist of the method: as §1

This note sets out measurements from ChEMBL document CHEMBL1141363, “Synthesis and evaluation of novel heterocyclic MMP inhibitors” (Bioorg Med Chem Lett, 2007).

Structures are written as SMILES. Where only a bound is given, the exact number is not on record here.

One may read the IC50 as the concentration that gives 50% inhibition. A higher IC50 goes with weaker potency in that assay.

Matrix metalloproteinase-9, sequence (P14780 whole entry): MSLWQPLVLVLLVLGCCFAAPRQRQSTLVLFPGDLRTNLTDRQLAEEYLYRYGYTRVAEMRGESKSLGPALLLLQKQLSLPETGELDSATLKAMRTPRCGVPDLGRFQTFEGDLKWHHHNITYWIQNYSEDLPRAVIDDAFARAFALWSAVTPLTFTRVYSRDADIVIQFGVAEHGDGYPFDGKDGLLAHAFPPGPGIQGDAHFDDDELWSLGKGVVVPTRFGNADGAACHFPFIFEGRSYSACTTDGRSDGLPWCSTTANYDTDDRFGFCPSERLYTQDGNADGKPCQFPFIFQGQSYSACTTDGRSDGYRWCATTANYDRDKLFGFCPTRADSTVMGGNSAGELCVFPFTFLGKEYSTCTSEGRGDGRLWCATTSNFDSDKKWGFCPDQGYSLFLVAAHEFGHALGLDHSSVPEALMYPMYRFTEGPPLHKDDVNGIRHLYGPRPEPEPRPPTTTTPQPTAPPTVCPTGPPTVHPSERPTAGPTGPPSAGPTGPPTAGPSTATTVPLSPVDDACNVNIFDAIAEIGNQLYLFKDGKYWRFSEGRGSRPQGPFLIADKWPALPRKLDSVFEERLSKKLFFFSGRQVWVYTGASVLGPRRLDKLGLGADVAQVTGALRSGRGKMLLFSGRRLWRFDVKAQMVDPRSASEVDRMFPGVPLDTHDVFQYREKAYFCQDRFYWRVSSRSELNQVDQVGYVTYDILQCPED
Macrophage metalloelastase, sequence (P39900 whole entry): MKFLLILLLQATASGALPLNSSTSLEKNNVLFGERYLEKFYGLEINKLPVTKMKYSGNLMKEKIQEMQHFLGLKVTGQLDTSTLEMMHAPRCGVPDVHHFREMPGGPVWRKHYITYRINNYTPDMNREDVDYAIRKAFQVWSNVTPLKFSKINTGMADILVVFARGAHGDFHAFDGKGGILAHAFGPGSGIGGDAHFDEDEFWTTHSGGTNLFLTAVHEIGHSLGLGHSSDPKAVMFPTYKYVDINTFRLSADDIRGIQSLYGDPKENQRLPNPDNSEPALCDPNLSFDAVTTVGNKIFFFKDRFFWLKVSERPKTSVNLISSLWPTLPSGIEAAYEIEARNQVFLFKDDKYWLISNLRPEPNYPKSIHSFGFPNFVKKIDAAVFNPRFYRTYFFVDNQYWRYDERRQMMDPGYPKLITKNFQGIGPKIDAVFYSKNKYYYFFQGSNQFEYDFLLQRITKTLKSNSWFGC

For `O=C(OCc1ccc(C(F)(F)F)cc1)c1cccc(=O)[nH]1`, the IC50 in assay [1] came out at 24 µM; in assay [2] it was 112 µM; in assay [3], 101 µM; in assay [4] it was 64 µM.

Regarding `C1=C(n2cc(C3=NCCO3)nn2)CCCC1`, the IC50 in assay [1], in assay [2], in assay [3] and in assay [4] was greater than 150 µM throughout.

`O=C(OC1CCC1)c1cccc(=O)[nH]1`: the IC50 in assay [1] was found to be 25 µM; in assay [2], 66 µM; in assay [3] it was 62 µM; in assay [4], 51 µM.

As for `COc1cccc(COC(=O)c2cccc(=O)[nH]2)c1`, the IC50 came out at 69 µM in assay [1], 70 µM in assay [2], 88 µM in assay [3] and 69 µM in assay [4].

With `COc1ccc(COC(=O)c2cccc(=O)[nH]2)cc1`, the IC50 was 99 µM in assay [1], 110 µM in assay [2], 100 µM in assay [3] and 105 µM in assay [4].

On to `O=C(Oc1ccc2ccccc2c1)c1cccc(=O)[nH]1`, for which the IC50 turned out to be 75 µM in assay [1], 125 µM in assay [2], 103 µM in assay [3] and 97 µM in assay [4].

Consider `O=C(OCc1ccc2c(c1)OCO2)c1cccc(=O)[nH]1`, for which the IC50 in assay [1] is 128 µM; in assay [2] it was 107 µM; in assay [3], 114 µM; in assay [4] it was 105 µM.

For the molecule `O=C(OCCCCOc1ccccc1)c1cccc(=O)[nH]1`, the IC50 in assay [1] is 67 µM; in assay [2] it was 90 µM; in assay [3], 94 µM; in assay [4], 82 µM.

Take `O=C(OCc1ccccc1F)c1cccc(=O)[nH]1`: the IC50 in assay [1] was found to be 64 µM; in assay [2] it was 71 µM; in assay [3], 76 µM; in assay [4] it was 68 µM.

On to `O=C(OCc1ccc(F)cc1)c1cccc(=O)[nH]1`, for which the IC50 in assay [1] stood at 23 µM; in assay [2], 71 µM; in assay [3] it was 3 µM; in assay [4], 65 µM.

As to `O=C(OCc1c(F)cccc1F)c1cccc(=O)[nH]1`, the IC50 was 35 µM in assay [1], 66 µM in assay [2], 60 µM in assay [3] and 60 µM in assay [4].

For the molecule `O=C(OCc1c(F)cc(F)cc1F)c1cccc(=O)[nH]1`, the IC50 came out at 16 µM in assay [1], 39 µM in assay [2], 33 µM in assay [3] and 31 µM in assay [4].

Regarding `Cc1ccc(COC(=O)c2cccc(=O)[nH]2)cc1`, the IC50 in assay [1] worked out at 65 µM; in assay [2], 73 µM; in assay [3], 68 µM; in assay [4], 69 µM.

For the molecule `O=C(OCc1c(F)c(F)c(F)c(F)c1F)c1cccc(=O)[nH]1`, the IC50 in assay [1] is 19 µM; in assay [2], 64 µM; in assay [3], 69 µM; in assay [4], 63 µM.

Take `O=C(OCc1cccc(Cl)c1)c1cccc(=O)[nH]1`: the IC50 was found to be 25 µM in assay [1], 5 µM in assay [2], 67 µM in assay [3] and 46 µM in assay [4].

In the case of `O=C(OCc1cccc(C(F)(F)F)c1)c1cccc(=O)[nH]1`, the IC50 in assay [1] was 28 µM; in assay [2], greater than 150 µM; in assay [3] it was greater than 150 µM; in assay [4], 82 µM.

As for `O=C(OCc1ccc(Cl)cc1)c1cccc(=O)[nH]1`, the IC50 in assay [1] amounted to 26 µM; in assay [2], 69 µM; in assay [3] it was 68 µM; in assay [4], 47 µM.

Regarding `O=C(OCc1ccccc1Br)c1cccc(=O)[nH]1`, the IC50 came to 19 µM in assay [1], 57 µM in assay [2], 59 µM in assay [3] and 44 µM in assay [4].

For `O=C(OCc1cccc(Br)c1)c1cccc(=O)[nH]1`, the IC50 stood at 22 µM in assay [1], 68 µM in assay [2], 67 µM in assay [3] and 31 µM in assay [4].

With `O=C(OCc1ccc(Br)cc1)c1cccc(=O)[nH]1`, the IC50 stood at 81 µM in assay [1], 107 µM in assay [2], 114 µM in assay [3] and 105 µM in assay [4].

For the molecule `CC(C)=CCOC(=O)c1cccc(=O)[nH]1`, the IC50 in assay [1] came out at 37 µM; in assay [2], 72 µM; in assay [3] it was 69 µM; in assay [4] it was 67 µM.

Regarding `O=C(OC/C=C/c1ccccc1)c1cccc(=O)[nH]1`, the IC50 in assay [1] stood at 86 µM; in assay [2], 90 µM; in assay [3], 73 µM; in assay [4] it was 70 µM.

Take `CC#CCOC(=O)c1cccc(=O)[nH]1`: the IC50 in assay [1] was 50 µM; in assay [2], 70 µM; in assay [3], 68 µM; in assay [4] it was 71 µM.

For `O=C(OC1CCCCC1)c1cccc(=O)[nH]1`, the IC50 came out at 32 µM in assay [1], 101 µM in assay [2], 94 µM in assay [3] and 71 µM in assay [4].

Consider `O=C(OCCc1ccccc1)c1cccc(=O)[nH]1`, for which the IC50 was 47 µM in assay [1], 69 µM in assay [2], 81 µM in assay [3] and 68 µM in assay [4].

Take `O=C(OCc1cc(F)c(F)cc1F)c1cccc(=O)[nH]1`: the IC50 in assay [1] was 30 µM; in assay [2], 86 µM; in assay [3] it was 67 µM; in assay [4], 56 µM.

Consider `O=C(OCc1cccc(F)c1)c1cccc(=O)[nH]1`, for which the IC50 stood at 28 µM in assay [1], 70 µM in assay [2], 50 µM in assay [3] and 16 µM in assay [4].

For `O=C(OCc1ccccc1)c1cccc(=O)[nH]1`, the IC50 in assay [1] was 30 µM; in assay [2], 65 µM; in assay [3] it was 69 µM; in assay [4] it was 69 µM.

Consider `O=C(OCc1cc(F)ccc1F)c1cccc(=O)[nH]1`, for which the IC50 is 70 µM in assay [1], 70 µM in assay [2], 85 µM in assay [3] and 100 µM in assay [4].

With `O=C(Oc1cccc2ccccc12)c1cccc(=O)[nH]1`, the IC50 in assay [1] is 115 µM; in assay [2], 109 µM; in assay [3], 109 µM; in assay [4], 111 µM.

In the case of `O=C(OCc1cc(F)cc(F)c1)c1cccc(=O)[nH]1`, the IC50 is 41 µM in assay [1], 69 µM in assay [2], 71 µM in assay [3] and 20 µM in assay [4].

In the case of `O=C(OCc1ccccc1Cl)c1cccc(=O)[nH]1`, the IC50 in assay [1] was 51 µM; in assay [2], 69 µM; in assay [3], 81 µM; in assay [4], 68 µM.

As for `O=C(OCCOc1ccccc1)c1cccc(=O)[nH]1`, the IC50 in assay [1] was 59 µM; in assay [2] it was greater than 150 µM; in assay [3], 127 µM; in assay [4] it was 79 µM.
